≈ marks a conversion by molar mass, not a printed value.

Test system in one experiment: not listed separately
As to the kind of experiment: Antifungal activity against Histoplasma capsulatum G217B ATCC 26032 assessed as inhibition of visible growth after 5 days. The class given is functional.
Settings: not given
The procedure, abridged:
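Wild-type G217B yeasts kept in HMM at 37 °C under 5% CO2. Wells held 2×10^5 yeasts (hemocytometer count) with a two-fold dilution series from 40 to 0.078 µM, at 1% DMSO in the top dilution. Plates were agitated twice daily and growth followed by A595 over 5 days. MIC is the lowest concentration with no visible growth on visual inspection of the plates.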
As for `O=C(CCC1CCCCC1)Nc1ncc(CC2CCCCC2)s1`, the MIC (commonly the smallest concentration in the dilution series that meets the test's criterion for growth inhibition) came out at 5 µM (≈ 1.67 µg/mL) and the MIC50 (in general, the lowest concentration that inhibits either 50% of growth or 50% of the strains tested, depending on the study) was found to be 0.8 µM (≈ 0.268 µg/mL).

`O=C(Nc1ncc(Cc2ccccc2)s1)N1CCCCC1`: the MIC is > 20 µM and the MIC50 is > 10 µM.

As to `O=C(Nc1ncc(Cc2ccc3ccccc3c2)s1)C1CCCCC1`, the MIC was > 20 µM and the MIC50 is > 10 µM.

As for `CC(C)C(=O)Nc1ncc(CC2CCCCC2)s1`, the MIC was > 20 µM and the MIC50 is > 10 µM.

For the compound `O=C(/C=C/C1CCCCC1)Nc1ncc(Cc2ccccc2)s1`, the MIC is > 20 µM and the MIC50 is > 10 µM.

With `O=C(CCC1CCCCC1)Nc1ncc(Cc2ccc(F)cc2)s1`, the MIC is > 20 µM and the MIC50 was > 10 µM.

With `COc1ccc(Cc2cnc(NC(=O)/C=C/c3ccco3)s2)cc1`, the MIC is > 20 µM and the MIC50 is > 10 µM.

On to `O=C(Nc1ncc(Cc2ccc(F)cc2)s1)C1CCCCC1`, for which the minimal inhibitory concentration (MIC) is 20 µM (≈ 6.37 µg/mL) and the MIC50 amounted to 4.4 µM (≈ 1.4 µg/mL).

As for `CN1CCC(C(=O)Nc2ncc(Cc3ccccc3)s2)CC1`, the MIC was > 20 µM and the MIC50 is > 10 µM.

Take `O=C(CC1CCCCC1)Nc1ncc(Cc2ccc3ccccc3c2)s1`: the minimum inhibitory concentration (MIC) is 20 µM (≈ 7.29 µg/mL) and the MIC50 is 5.7 µM (≈ 2.08 µg/mL).

On to `O=C(Nc1ncc(Cc2ccccc2)s1)c1ccccc1`, for which the MIC was > 20 µM and the MIC50 is > 10 µM.

For `O=C(Nc1ncc(Cc2ccccc2)s1)C1CCSCC1`, the MIC was 10 µM (≈ 3.18 µg/mL) and the MIC50 came to 4.8 µM (≈ 1.53 µg/mL).

With `O=C(Nc1ncc(Cc2ccc3ccccc3c2)s1)c1ccccc1`, the minimum inhibitory concentration (MIC) was > 20 µM and the MIC50 is > 10 µM.

On to `O=C(CCC1CCCCC1)Nc1ncc(-c2ccccc2)s1`, for which the MIC was > 20 µM and the MIC50 is > 10 µM.

On to `O=C(Nc1ncc(Cc2ccccc2)s1)N1CCOCC1`, for which the MIC was > 20 µM and the MIC50 was > 10 µM.

`O=C(Nc1ncc(Cc2cccc3ccccc23)s1)C12CC3CC(CC(C3)C1)C2`: the MIC is > 20 µM and the MIC50 is > 10 µM.

With `O=C(Nc1nc(C23CC4CC(CC(C4)C2)C3)cs1)C1CCCCC1`, the MIC came out at 5 µM (≈ 1.72 µg/mL) and the MIC50 amounted to 2.5 µM (≈ 0.861 µg/mL).

In the case of `O=C(Nc1ncc(-c2ccccc2)s1)C1CCCCC1`, the MIC is > 20 µM and the MIC50 was > 10 µM.

`O=C(CC1CCCCC1)Nc1ncc(CC2CCCCC2)s1`: the MIC was > 20 µM and the MIC50 is > 10 µM.

For the compound `O=C(CCC1CCCCC1)Nc1ncc(Cc2ccc3ccccc3c2)s1`, the MIC is > 20 µM and the MIC50 was > 10 µM.

On to `O=C(Nc1ncc(CC2CCCCC2)s1)C12CC3CC(CC(C3)C1)C2`, for which the MIC is > 20 µM and the MIC50 is > 10 µM.

Take `O=C(Nc1ncc(Cc2cccc3ccccc23)s1)C(F)(F)F`: the minimum inhibitory concentration (MIC) is > 20 µM and the MIC50 was > 10 µM.

For the compound `O=C(Nc1ncc(Cc2ccccc2)s1)c1cnc(-c2cccs2)s1`, the MIC is > 20 µM and the MIC50 was > 10 µM.

In the case of `O=C(Nc1ncc(Cc2ccc3ccccc3c2)s1)C12CC3CC(CC(C3)C1)C2`, the MIC was > 20 µM and the MIC50 was > 10 µM.

In the case of `CN(C(=O)CCC1CCCCC1)c1ncc(Cc2ccccc2)s1`, the MIC was > 20 µM and the MIC50 is > 10 µM.

Turning to `O=C(Nc1nc(C23CC4CC(CC(C4)C2)C3)cs1)C1CCCC1`, the MIC was 20 µM (≈ 6.61 µg/mL) and the MIC50 is 7.4 µM (≈ 2.45 µg/mL).

For the compound `O=C(Nc1ncc(CC2CCCCC2)s1)C1CCCCC1`, the MIC stood at 2.5 µM (≈ 0.766 µg/mL) and the MIC50 came out at 0.7 µM (≈ 0.215 µg/mL).

For the compound `O=C(CCC1CCCCC1)Nc1ncc(Cc2ccccc2Cl)s1`, the minimal inhibitory concentration (MIC) came to 2.5 µM (≈ 0.907 µg/mL) and the MIC50 came out at 0.9 µM (≈ 0.327 µg/mL).

As for `O=C(CC1CCCCC1)Nc1ncc(-c2ccccc2)s1`, the MIC was > 20 µM and the MIC50 was > 10 µM.

Turning to `CC(C)C(=O)Nc1ncc(Cc2ccc3ccccc3c2)s1`, the MIC came to 20 µM (≈ 6.21 µg/mL) and the MIC50 came out at 4.5 µM (≈ 1.4 µg/mL).

As for `O=C(CCC1CCCCC1)Nc1nc(-c2ccccc2)cs1`, the MIC is > 20 µM and the MIC50 is > 10 µM.

On to `CC(C)C(=O)Nc1nc(C23CC4CC(CC(C4)C2)C3)cs1`, for which the MIC was > 20 µM and the MIC50 was > 10 µM.

With `O=C(Nc1ncc(Cc2ccc(F)cc2)s1)C1CCCC1`, the MIC amounted to 20 µM (≈ 6.09 µg/mL) and the MIC50 was 5.2 µM (≈ 1.58 µg/mL).

Regarding `Nc1ncc(Cc2ccccc2)s1`, the MIC was > 20 µM and the MIC50 is > 10 µM.

On to `O=C(Nc1ncc(Cc2ccccc2)s1)C1CCOCC1`, for which the MIC is > 20 µM and the MIC50 was > 10 µM.

`O=C(Nc1ncc(-c2ccccc2)s1)C1CCCC1`: the MIC was > 20 µM and the MIC50 is > 10 µM.

For `O=C(Nc1nc(-c2ccccc2)cs1)C1CCCC1`, the MIC was > 20 µM and the MIC50 is > 10 µM.

For the compound `O=C(CCC1CCCCC1)Nc1ncc(Cc2ccccc2F)s1`, the MIC was found to be 2.5 µM (≈ 0.866 µg/mL) and the MIC50 was found to be 1 µM (≈ 0.346 µg/mL).

As for `CC(C)(C)OC(=O)Nc1ncc(C(O)c2ccccc2)s1` (stereo unspecified), the minimal inhibitory concentration (MIC) is > 20 µM and the MIC50 is > 10 µM.

For `Cc1nc(NC(=O)CCC2CCCCC2)sc1Cc1ccccc1`, the MIC was > 20 µM and the MIC50 is > 10 µM.

For `CC(C)C(=O)Nc1ncc(Cc2ccccc2)s1`, the MIC came to 20 µM (≈ 5.21 µg/mL) and the MIC50 was 6.7 µM (≈ 1.74 µg/mL).

Turning to `O=C(Nc1nc(C23CC4CC(CC(C4)C2)C3)cs1)c1ccccc1`, the minimum inhibitory concentration (MIC) came to 10 µM (≈ 3.38 µg/mL) and the MIC50 stood at 3.1 µM (≈ 1.05 µg/mL).

Consider `O=C(CCC1CCCCC1)Nc1nnc(Cc2ccccc2)s1`, for which the MIC was > 20 µM and the MIC50 is > 10 µM.

`O=C(Nc1ncc(CC2CCCCC2)s1)c1ccccc1`: the MIC came out at 10 µM (≈ 3 µg/mL) and the MIC50 amounted to 4.6 µM (≈ 1.38 µg/mL).

As for `O=C(CCC1CCCCC1)Nc1nc(C23CC4CC(CC(C4)C2)C3)cs1`, the MIC turned out to be 20 µM (≈ 7.45 µg/mL) and the MIC50 amounted to 5.2 µM (≈ 1.94 µg/mL).

As for `O=C(Nc1ncc(Cc2ccccc2)s1)C12CC3CC(CC(C3)C1)C2`, the MIC stood at 10 µM (≈ 3.53 µg/mL) and the MIC50 was found to be 5 µM (≈ 1.76 µg/mL).

In the case of `O=C(Nc1ncc(Cc2cccc3ccccc23)s1)c1ccccc1`, the minimum inhibitory concentration (MIC) was > 20 µM and the MIC50 is > 10 µM.

`O=C(Nc1ncc(Cc2ccccc2)s1)N1CCCC1`: the MIC was > 20 µM and the MIC50 was > 10 µM.

With `O=C(Nc1ncc(Cc2ccccc2)s1)C(F)(F)F`, the MIC is > 20 µM and the MIC50 was > 10 µM.

Turning to `O=C(CCC1CCCCC1)Nc1ncc(Cc2cccc(C(F)(F)F)c2)s1`, the minimum inhibitory concentration (MIC) is > 20 µM and the MIC50 was > 10 µM.

In the case of `O=C(CC1CCCCC1)Nc1nc(C23CC4CC(CC(C4)C2)C3)cs1`, the MIC is > 20 µM and the MIC50 was > 10 µM.

In the case of `O=C(Nc1ncc(Cc2ccccc2)s1)C1COc2ccccc2C1` (stereo unspecified), the MIC is > 20 µM and the MIC50 was > 10 µM.

A further experiment relates to Cryptococcus neoformans. As to the kind of experiment: Antifungal activity against Cryptococcus neoformans MATalpha serotype A strain H99 assessed as inhibition of visible growth after 5 days. The class given is functional. The note with it: MATalpha serotype A strain H99, 120 h.
As for `O=C(CCC1CCCCC1)Nc1ncc(CC2CCCCC2)s1`, the MIC was > 20 µM and the MIC50 amounted to 9.6 µM (≈ 3.21 µg/mL).

On to `O=C(Nc1nc(C23CC4CC(CC(C4)C2)C3)cs1)C1CCCCC1`, for which the MIC is > 20 µM and the MIC50 is > 10 µM.

As for `O=C(Nc1ncc(CC2CCCCC2)s1)C1CCCCC1`, the MIC was > 20 µM and the MIC50 is > 10 µM.

On to `O=C(CCC1CCCCC1)Nc1ncc(Cc2ccccc2Cl)s1`, for which the MIC was > 20 µM and the MIC50 was > 10 µM.

On to `O=C(CCC1CCCCC1)Nc1ncc(Cc2ccccc2F)s1`, for which the minimal inhibitory concentration (MIC) was > 20 µM and the MIC50 is > 10 µM.

In the case of `O=C(Nc1nc(C23CC4CC(CC(C4)C2)C3)cs1)c1ccccc1`, the MIC was determined as 20 µM (≈ 6.77 µg/mL) and the MIC50 was 8.3 µM (≈ 2.81 µg/mL).

The record behind these values is ChEMBL document CHEMBL3393037, “Design, synthesis, and biological evaluation of aminothiazole derivatives against the fungal pathogens Histoplasma capsulatum and Cryptococcus neoformans” (Bioorg Med Chem, 2015).
